Assay outcomes: PubChem BioAssay, several laboratories
Sampled rows, rich in hits. Any-hit rate of the full collection: about 2.4%.
HTRA1 inhibitor = HTRA1 (human) protease inhibition. Q92743. recombinant HTRA1, FP-rhodamine activity-based probe, fluorescence polarization. inhibition, % at 5.96 µM. actives 0.5% (n = 340,000). AID 504803; in the data active = inhibition above about 36%;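 note: 0% = enzyme with DMSO and 100% = wells lacking enzyme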
ABHD4 inh = inhibits mouse alpha/beta hydrolase domain 4 | inhibition, % at 8.92 µM | Q8VD66 | actives 0.54% (n = 370,000) | purified mABHD4, FP-Rh probe fluorescence polarization;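 active = inhibition exceeding the mean over every tested compound plus 3 SD, cut at about 30% in these data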;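 note: 0% = plate median of compound wells and 100% = S159A mutant with DMSO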
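Material: mouse ABHD4 enzyme, wild type; Benchmarks: S159A mutant high control, sample median low control; Buffer or medium: HEPES pH 7.0, NaCl, Pluronic buffer; Signal: fluorescence polarization; Read-out: percent inhibition of probe binding, normalized to plate controls; Timing: pre-incubation 45 min, probe exposure 60 min, at 25 °C; Dosing: 8.92 µM, single dose.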
GASC-1 inh = inhibitors of human GASC-1 (JMJD2C) demethylase. Q9H3R0. GST-JMJD2C(1-420) H3K9me3 demethylation, DELFIA europium. inhibition, % at 2.35 µM. actives 0.069% (n = 330,000). AID 2099;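 active = more than half of a compound's replicate wells show inhibition beyond 50%, single wells judged on their own value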;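 note: signal counts dimethyl H3K9 product captured on neutravidin plate; 0% = median of DMSO wells and 100% = 0.3 times that DMSO median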
Target sequence (Q9H3R0 1-420 limits assumed): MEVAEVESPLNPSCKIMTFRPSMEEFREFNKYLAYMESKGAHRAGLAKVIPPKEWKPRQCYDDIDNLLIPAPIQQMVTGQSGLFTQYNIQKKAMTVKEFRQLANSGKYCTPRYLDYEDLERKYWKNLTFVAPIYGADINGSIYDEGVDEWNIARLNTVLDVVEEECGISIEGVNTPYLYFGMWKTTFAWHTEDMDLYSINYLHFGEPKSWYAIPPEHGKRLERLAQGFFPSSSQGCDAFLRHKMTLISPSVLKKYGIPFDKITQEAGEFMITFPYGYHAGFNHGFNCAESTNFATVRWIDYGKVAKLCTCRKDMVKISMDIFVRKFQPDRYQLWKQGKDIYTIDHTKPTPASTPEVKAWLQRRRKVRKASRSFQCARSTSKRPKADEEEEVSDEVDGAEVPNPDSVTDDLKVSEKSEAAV
SIAE inh = inhibitors of human sialic acid acetylesterase SIAE. AID 1053197. inhibition, % at 9.66 µM. actives 0.69% (n = 370,000). Q9HAT2. SIAE FP-Rh probe binding, fluorescence polarization;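 active = inhibition above a cutoff: mean of compounds within the control limits plus 3 SD of those, cut at about 17% in these data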;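 note: 0% = plate median of compound wells and 100% = probe without SIAE protein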
PRMT1 FP inh = blocks human protein arginine methyltransferase 1; Q99873; recombinant PRMT1, activity-based probe fluorescence polarization; inhibition, % at 2.79 µM; actives 1.3% (n = 370,000); AID 652257;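 active = inhibition above about 21% made by adding two undisclosed values, limit read from the data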
* marks the source's active call; other numbers are inactive results; / = no result shown; ! = not active in a repeat.

SMILES | HTRA1 inhibitor | ABHD4 inh | GASC-1 inh | SIAE inh | PRMT1 FP inh
CCN(CC)C(=O)O[C@H]1CC[C@@]23CCCN2C(=O)CCC[C@H]3C1 | / | 6 | / | 2 | -1
Cc1ccc(S(=O)(=O)Nc2ccc3c(c2)C(=O)N([C@H](C)CO)C[C@H](C)[C@@H](CN(C)Cc2ccc(-c4ccccc4)cc2)O3)cc1 | -91 | / | 56* | / | /
Cc1ccc(OCc2nnc(SCC(=O)c3ccc(-c4ccccc4)cc3)n2Cc2ccco2)cc1 | / | -11 | / | -10 | 6
COc1ccc2nc(Nc3sc4c(c3C(N)=O)CCCC4)sc2c1 | -5 | 22 | -7 | -34 | 45*
COC(=O)[C@@]1(Cc2ccc(F)cc2)[C@H]2c3cc(C(=O)N4CCCC4)n(Cc4ccc(S(C)(=O)=O)cc4)c3C[C@H]2CN1C(=O)c1ccccc1 | / | 6 | / | 1 | -1
COc1ccc(Nc2ccc(C(N)=O)cc2[N+](=O)[O-])cc1 | 5 | 1 | -4 | -2 | -4
COc1ccc(CSc2nnc(SCc3ccccc3)s2)cc1 | / | -11 | / | -4 | -1
O=C(Nc1cc(S(=O)(=O)N2CCOCC2)ccc1O)c1ccc2c(c1)S(=O)(=O)c1ccccc1C2=O | -3 | 9 | -7 | 1 | 21*
Clc1ccc(C2=CC(c3ccco3)n3ncnc3N2)cc1 (stereo not drawn) | 0 | -5 | -5 | -4 | 64*
COc1ccc(/C=C2/SC(c3ccc(C)cc3)=NC2=O)cc1OC | -13 | 8 | -2 | -20 | 24*
CCCCN(C)c1nc(-c2ccco2)c2c(c1C#N)CC(C)(C)OC2 | -10 | 6 | 4 | 8 | 21*
S=C(NNc1ccnc2cc(Cl)ccc12)Nc1ccc(Cl)cc1Cl | 7 | 20 | 5 | 19* | 0
CN(Cc1ccccc1)C(=O)c1ccc(Cc2cn(C)c3ccccc23)nc1 | / | 4 | / | 8 | 2
COc1ccc(S(=O)(=O)Nc2ccc3c(c2)C(=O)N([C@H](C)CO)C[C@H](C)[C@H](CN(C)Cc2ccc(C(=O)O)cc2)O3)cc1 | -1 | -10 | 51* | 3 | 0
Cc1ccccc1C(=O)NC1CCSC1=O (stereo not drawn) | 6 | -4 | 36 | -3 | -1
O=C(N[C@H](Cc1ccccc1)C(=O)O)[C@H]1O[C@@H](n2ccc(=O)[nH]c2=O)[C@H](O)[C@@H]1O | / | -5 | / | 2 | 1
O=C(CC1Nc2ccccc2NC1=O)Nc1cc(Cl)cc(Cl)c1 (stereo not drawn) | -12 | 1 | 4 | -1 | 1
O=[N+]([O-])c1nccn1CC(O)CCN1CCOCC1 (stereo not drawn) | / | 10 | / | 14 | 3
OCc1ccccc1N=c1ssnc1Cl | / | / | -26 | / | /
COc1ccccc1C(=O)NNC(=S)NC(=O)c1cccs1 | 15 | -10 | -10 | -1 | 4
N#CC1=C(Nc2ccccc2Cl)SC(c2ccccc2O)NC1=O (stereo not drawn) | -1 | 5 | 2 | -3 | 24*
CCc1ccc2[nH]c(=O)c(CN(Cc3ccccc3OC)Cc3nnnn3Cc3ccco3)cc2c1 | -67 | -23 | -9 | -10 | 23*
c1ccc(CCn2nnnc2CN2CCCc3ccccc32)cc1 | -4 | -12 | 2 | 1 | 25*
O=C(O)c1ccc(S(=O)(=O)Nc2ccc(O)c(Sc3nc4ccccc4s3)c2)cc1 | 0 | 12 | 57 | -10 | 22*
O=C(OCC(=O)N1CCN(c2ccccc2)CC1)c1ccc2ncsc2c1 | -4 | -6 | / | 0 | 23*
SMILES | HTRA1 inhibitor | ABHD4 inh | GASC-1 inh | SIAE inh | PRMT1 FP inh
COC(=O)c1sc2nc(-c3ccco3)ccc2c1N | 8 | 21 | 2 | 10 | 55*
CC(C)=C[C@H]1C[C@H](C)[C@H]2CC[C@H](C)c3c(O)c(O[C@H]4OC[C@H](O)[C@@H](O)[C@@H]4O)c(C)c1c32 | / | -8 | / | -1 | -2
COc1ccc(C(C)(C)C)cc1NC(=O)OC[C@@H]1CSCCS(=O)(=O)N1 | / | -12 | / | -4 | -6
COCCN=C1NC(=O)C(CC(=O)Nc2cccc(Cl)c2C)S1 (stereo not drawn) | / | -7 | -12 | 0 | 24*
CC(C)(C)C(C(=O)NC1CCCC1)N1CCN(c2ncccc2C#N)CC1 (stereo not drawn) | / | -6 | / | 2 | 5
CC(C)CC1NC(=O)N(CC(=O)N2c3ccccc3NC(=O)C2(C)C)C1=O (stereo not drawn) | -2 | 2 | 1 | 20* | 1
Cc1ccc(F)c(S(=O)(=O)NC(=O)C2(C)CCN2C(=O)c2ccccc2)c1 (stereo not drawn) | / | 3 | / | -4 | 4
Oc1ccc(-c2c(-c3ccsc3)sc3ccccc23)cc1 | -5 | -26 | -8 | -8 | 0
Cc1ccc(C(=S)N2CCN(Cc3ccccc3)CC2)cc1 | -2 | 1 | -9 | 3 | 22*
Cc1ccc(C)c(S(=O)(=O)Nc2cc(SCC(=O)O)c(O)c3ccccc23)c1 | 45* | / | 48 | / | /
c1coc(-c2cnc3ccccc3n2)c1 | 6 | 21 | / | 6 | 14
O=C(c1ccco1)[C@@H]1[C@@H]2C(=O)N(c3ccc(Br)cc3)C(=O)[C@@H]2C2c3ccccc3C=CN21 (stereo partly drawn) | -4 | -14 | / | -16 | 25*
O=c1[nH]c(Sc2ccc([N+](=O)[O-])cc2[N+](=O)[O-])nc2ccccc12 | -6 | 7 | -44 | 1 | 23*
COCCN=C1Sc2ccccc2[C@@H]2C[C@H]3[C@H](CON3C)CN12 | / | 7 | / | 7 | 24*
COc1ccc(C2=NN(c3nc(-c4ccccc4)c(CC(=O)O)s3)C(c3ccco3)C2)cc1 (stereo not drawn) | -32 | -8 | 8 | -25 | 22*
O=C(O)c1ccnc(SCC(=O)c2ccccc2)c1 | 4 | -2 | -2 | -5 | 23*
COc1cc(NC(=O)COC(=O)[C@@H]2CCCN2S(=O)(=O)c2ccc(Cl)cc2)cc(OC)c1OC | -4 | -3 | -1 | 18* | 2
COCCCNC(=O)C[C@H]1C[C@@]2(C(=O)OC)C(=C[C@H](C(C)C)O[C@@H]2C2CC2)N(Cc2ccco2)C1=O | / | 2 | / | -4 | 4
CC(C)c1ccccc1NC(=O)[C@@H]1CCCN1S(=O)(=O)c1cccc2cccnc12 | / | -4 | / | -6 | 1
O=C1CC(=O)NC(SCC(=O)Nc2ccccc2[N+](=O)[O-])=N1 | 5 | 20 | 28 | 16 | 28*
O=C1NCCCC2c3c(cc(Br)c(O)c3Br)OC12N1CCCCC1 (stereo not drawn) | 6 | 27 | 1 | 4 | 79*
Cc1cc(=O)[nH]c2cc(O)ccc12 | 2 | 1 | 3 | 1 | -2
c1ccc2cc3[nH]c(CNc4nc(N5CCOCC5)nc5c4ncn5-c4ccsc4)nc3cc2c1 | / | 25 | / | 8 | -4
O=C(Nc1ccc(F)cc1F)c1cc(-c2ccco2)nc2ccccc12 | -26 | -11 | -13 | -9 | 23*
COc1ccc(/C=C2/C(=O)N(c3ccccc3)N=C2C)cc1 | / | / | -1 | / | /
CCOC(=O)CCC(=O)N1CCOCCOCCOCC1 | -5 | -3 | 0 | -5 | -3
